# According to ChEMBL document CHEMBL2016521, “Preparation, gram-negative antibacterial activity, and hydrolytic stability of novel siderophore-conjugated monocarbam diols” (ACS Med Chem Lett, 2011):
# Experiments:
# [1] = test system: Pseudomonas aeruginosa; test: Antibacterial activity against Pseudomonas aeruginosa isolate 1091-05; type: functional
# [2] = test system: Klebsiella pneumoniae; test: Antibacterial activity against Klebsiella pneumoniae 1000-02; type: functional
# [3] = test system: Acinetobacter baumannii; test: Antibacterial activity against Acinetobacter baumannii AB-3167; type: functional
# [4] = test system: Pseudomonas aeruginosa; test: Antibacterial activity against imipenem-sensitive Pseudomonas aeruginosa isolate 1091-05 infected in ip dosed SF-1 mouse assessed as survival of animal administered 0.5 and 4 hrs post infected measured on day 4; type: functional; settings: isolate 1091-05, ip, read-out: PD50
# [5] = test system: Pseudomonas aeruginosa; test: Antibacterial activity against imipenem-sensitive Pseudomonas aeruginosa isolate 1091-05 infected in sc dosed neutropenic-C3H/HeN mouse assessed as mouse survival administered 4 hrs post infection followed by BID dosing for two days measured on day 10; type: functional; settings: isolate 1091-05, sc, read-out: PD50
# [6] = test system: Serratia marcescens; test: Antimicrobial activity against Serratia marcescens; type: functional
# [7] = test system: Pseudomonas aeruginosa; test: Antibacterial activity against Pseudomonas aeruginosa; type: functional
# [8] = Chemical stability of the compound in phosphate buffer at pH 8 assessed as drug degradation at 1 uM after 100 hrs by HPLC analysis; type: physicochemical; settings: read-out: Drug degradation
# In short: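 Hydrolytic β-lactam ring-opening was followed in aqueous buffer at pH 8.0 and 37 °C over a 100 h incubation. The read-out was percent degradation.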
# [9] = test system: Citrobacter freundii; test: Antimicrobial activity against Citrobacter freundii; type: functional
# [10] = test system: Klebsiella aerogenes; test: Antimicrobial activity against Enterobacter aerogenes; type: functional
# [11] = test system: Escherichia coli; test: Antimicrobial activity against extended spectrum beta-lactamase-producing Escherichia coli; type: functional
# [12] = test system: Klebsiella pneumoniae; test: Antimicrobial activity against carbapenemase-producing Klebsiella pneumoniae; type: functional
# [13] = test system: Stenotrophomonas maltophilia; test: Antimicrobial activity against Stenotrophomonas maltophilia; type: functional
# [14] = test system: Acinetobacter sp.; test: Antimicrobial activity against Acinetobacter sp.; type: functional
# [15] = test system: Pseudomonas aeruginosa; test: Antibacterial activity against Pseudomonas aeruginosa cystic fibrosis isolate; type: functional
# [16] = test system: Escherichia coli; test: Antimicrobial activity against CTX-M-positive extended spectrum beta-lactamase-producing Escherichia coli; type: functional
# [17] = test system: Escherichia coli; test: Antimicrobial activity against Escherichia coli clinical isolate; type: functional
# [18] = test system: Klebsiella pneumoniae; test: Antimicrobial activity against extended spectrum beta-lactamase-producing Klebsiella pneumoniae; type: functional
# [19] = test system: Klebsiella pneumoniae; test: Antimicrobial activity against Klebsiella pneumoniae clinical isolate; type: functional
# [20] = test system: Pseudomonas aeruginosa; test: Antibacterial activity against metallo-beta-lactamase producing Pseudomonas aeruginosa; type: functional
# [21] = test system: Pseudomonas aeruginosa; test: Antibacterial activity against Pseudomonas aeruginosa clinical isolate; type: functional
# [22] = Plasma protein binding in human; type: ADME, cell-free; settings: read-out: PPB (converted)
structure (smiles),measurement,setting,value
CC(C)(O/N=C(\C(=O)N[C@H]1CN(C(=O)[N-]S(=O)(=O)n2nc(-c3cc(=O)c(O)c[nH]3)n(C[C@@H]3CCCO3)c2=O)C1=O)c1csc(N)n1)C(=O)[O-].[Na+].[Na+],MIC,[1],0.5 µg/mL
same,MIC,[2],0.5 µg/mL
same,MIC,[3],2 µg/mL
same,ED50,[4],2.8 mg/kg
same,ED50,[5],> 100 mg/kg
CC(C)(O/N=C(\C(=O)N[C@H]1CN(C(=O)[N-]S(=O)(=O)n2nc(-c3cc(=O)c(O)c[nH]3)n(CCCO)c2=O)C1=O)c1csc(N)n1)C(=O)[O-].[Na+].[Na+],MIC,[1],0.25 µg/mL
C[C@@H](O)[C@H]1C(=O)N2C(C(=O)O)=C(S[C@@H]3CN[C@H](C(=O)N(C)C)C3)[C@H](C)[C@H]12 [MEROPENEM],MIC50,[6],0.06 µg/mL
same,MIC90,[6],> 64 µg/mL
same,MIC,[1],0.5 µg/mL
same,MIC,[2],< 1 µg/mL
same,MIC,[3],0.25 µg/mL
same,MIC90,[7],> 64 µg/mL
same,ED50,[4],1.3 mg/kg
same,ED50,[5],1.04 mg/kg
same,"degraded at 100 h, 1 µM",[8],50%
same,MIC50,[9],0.06 µg/mL
same,MIC90,[9],0.25 µg/mL
same,MIC50,[10],0.06 µg/mL
same,MIC90,[10],0.25 µg/mL
same,MIC50,[11],0.06 µg/mL
same,MIC90,[11],0.06 µg/mL
same,MIC50,[12],0.06 µg/mL
same,MIC90,[12],32 µg/mL
same,MIC50,[13],> 64 µg/mL
same,MIC90,[13],> 64 µg/mL
same,MIC50,[14],1 µg/mL
same,MIC90,[14],32 µg/mL
same,MIC50,[15],8 µg/mL
same,MIC90,[15],> 64 µg/mL
same,MIC50,[16],0.06 µg/mL
same,MIC90,[16],0.06 µg/mL
same,MIC50,[17],0.06 µg/mL
same,MIC90,[17],0.06 µg/mL
same,MIC50,[18],0.06 µg/mL
same,MIC90,[18],32 µg/mL
same,MIC50,[19],0.06 µg/mL
same,MIC90,[19],32 µg/mL
same,MIC50,[20],8 µg/mL
same,MIC90,[20],> 64 µg/mL
same,MIC50,[21],8 µg/mL
same,MIC90,[21],> 64 µg/mL
Cc1cc(Cn2c(-c3cc(=O)c(O)c[nH]3)nn(S(=O)(=O)[N-]C(=O)N3C[C@H](NC(=O)/C(=N\OC(C)(C)C(=O)[O-])c4csc(N)n4)C3=O)c2=O)no1.[Na+].[Na+],MIC,[1],2 µg/mL
C=CC1=C(C(=O)O)N2C(=O)[C@@H](NC(=O)/C(=N\OCC(=O)O)c3csc(N)n3)[C@H]2SC1 [CEFIXIME],fraction unbound,[22],0.35
CC(C)(O/N=C(\C(=O)N[C@H]1CN(C(=O)[N-]S(=O)(=O)n2nc(-c3cc(=O)c(O)c[nH]3)n(C[C@H](O)CO)c2=O)C1=O)c1csc(N)n1)C(=O)[O-].[Na+].[Na+],MIC,[1],0.125 µg/mL
same,MIC,[2],0.5 µg/mL
same,MIC,[3],0.5 µg/mL
same,MIC90,[7],1 µg/mL
same,ED50,[5],18.6 mg/kg
C[C@H](O)Cn1c(-c2cc(=O)c(O)c[nH]2)nn(S(=O)(=O)[N-]C(=O)N2C[C@H](NC(=O)/C(=N\OC(C)(C)C(=O)[O-])c3csc(N)n3)C2=O)c1=O.[Na+].[Na+],MIC,[1],0.125 µg/mL
same,MIC,[2],0.25 µg/mL
same,MIC,[3],1 µg/mL
same,MIC90,[7],1 µg/mL
same,ED50,[5],15.7 mg/kg
CCN(CC)CCn1c(-c2cc(=O)c(O)c[nH]2)nn(S(=O)(=O)[N-]C(=O)N2C[C@H](NC(=O)/C(=N\OC(C)(C)C(=O)[O-])c3csc(N)n3)C2=O)c1=O.[Na+].[Na+],MIC,[1],1 µg/mL
COCC1=C(C(=O)O)N2C(=O)[C@@H](NC(=O)/C(=N\OC)c3csc(N)n3)[C@H]2SC1 [CEFPODOXIME],fraction unbound,[22],0.75
CC(C)(C)CCn1c(-c2cc(=O)c(O)c[nH]2)nn(S(=O)(=O)[N-]C(=O)N2C[C@H](NC(=O)/C(=N\OC(C)(C)C(=O)[O-])c3csc(N)n3)C2=O)c1=O.[Na+].[Na+],MIC,[1],0.5 µg/mL
